Assay results taken from ChEMBL document CHEMBL1154067, “Antiviral and cytotoxic activities of aminoarylazo compounds and aryltriazene derivatives” (Bioorg Med Chem, 2009).
Activity calls are given as the source filed them.

System: Respiratory syncytial virus
Assay: Antiviral activity against Respiratory syncytial virus A2 infected in Vero-76 cells after 5 days by plaque reduction assay
Assay type: functional, organism-based
Conditions: human respiratory syncytial virus, A2, Vero 76, 120 h

Structure (SMILES) | EC50
CN(Cc1ccccc1)/N=N/c1ccccc1 | > 100 µM
CN(C)CCCN(/N=N/c1cc(F)ccc1F)c1ccccc1 | > 7 µM
Cc1ccc(/N=N/N(CCCN(C)C)c2ccccc2)cc1 | > 100 µM
CN(C)CCCNc1ccc(/N=N/c2cccc([N+](=O)[O-])c2)cc1 | > 25 µM
Fc1ccc(/N=N/c2ccc(NC[C@@H]3CCCN4CCCC[C@H]34)c3c2CCCC3)c(F)c1 | > 15 µM
COc1c(C)c2c(c(O)c1C/C=C(\C)CCC(=O)O)C(=O)OC2 [MYCOPHENOLIC ACID] | 0.6 µM

System: Bovine viral diarrhea virus 1
Assay: Antiviral activity against Bovine viral diarrhea virus infected in MDBK cells assessed as inhibition of virus-induced cytopathicity after 3 to 4 days by MTT assay
Assay type: functional, organism-based
Conditions: Bovine viral diarrhea virus isolates and strains

Structure (SMILES) | EC50
CN(Cc1ccccc1)/N=N/c1ccccc1 | > 100 µM
CN(C)CCCN(/N=N/c1cc(F)ccc1F)c1ccccc1 | > 25 µM
Cc1ccc(/N=N/N(CCCN(C)C)c2ccccc2)cc1 | > 100 µM
CN(C)CCCNc1ccc(/N=N/c2cccc([N+](=O)[O-])c2)cc1 | 16 µM
Fc1ccc(/N=N/c2ccc(NC[C@@H]3CCCN4CCCC[C@H]34)c3c2CCCC3)c(F)c1 | > 11 µM
COc1c(C)c2c(c(O)c1C/C=C(\C)CCC(=O)O)C(=O)OC2 [MYCOPHENOLIC ACID] | > 42 µM

System: Poliovirus 1
Assay: Antiviral activity against Human poliovirus 1 strain Sabin after 2 days by plaque reduction assay
Assay type: functional
Conditions: not given

Structure (SMILES) | Activity
CN(C)CCCNc1ccc(/N=N/c2cccc([N+](=O)[O-])c2)cc1 | inactive
Fc1ccc(/N=N/c2ccc(NC[C@@H]3CCCN4CCCC[C@H]34)c3c2CCCC3)c(F)c1 | inactive

Same assay, conditions: Enterovirus C, 48 h

Structure (SMILES) | EC50
CN(Cc1ccccc1)/N=N/c1ccccc1 | > 100 µM
CN(C)CCCN(/N=N/c1cc(F)ccc1F)c1ccccc1 | > 7 µM
Cc1ccc(/N=N/N(CCCN(C)C)c2ccccc2)cc1 | > 100 µM
COc1c(C)c2c(c(O)c1C/C=C(\C)CCC(=O)O)C(=O)OC2 [MYCOPHENOLIC ACID] | > 13 µM

System: Vero
Assay: Cytotoxicity against african green monkey Vero 76 cells by crystal violet staining
Assay type: cell-based
Conditions: chlorocebus sabaeus, vero
Outline: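 Mock-infected Vero 76 seeded at 4 × 10^5 cells/mL, run in parallel with plaque assays, with or without serial compound dilutions. Cell number of monolayers determined by crystal violet staining. CC50 = concentration reducing viable cell number 50%.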

Structure (SMILES) | CC50
CN(Cc1ccccc1)/N=N/c1ccccc1 | ≥ 100 µM
CN(C)CCCN(/N=N/c1cc(F)ccc1F)c1ccccc1 | 7 µM
Cc1ccc(/N=N/N(CCCN(C)C)c2ccccc2)cc1 | 100 µM
CN(C)CCCNc1ccc(/N=N/c2cccc([N+](=O)[O-])c2)cc1 | 25 µM
Fc1ccc(/N=N/c2ccc(NC[C@@H]3CCCN4CCCC[C@H]34)c3c2CCCC3)c(F)c1 | 15 µM
COc1c(C)c2c(c(O)c1C/C=C(\C)CCC(=O)O)C(=O)OC2 [MYCOPHENOLIC ACID] | ≥ 13 µM

System: Coxsackievirus B2
Assay: Antiviral activity against Coxsackie virus type B2 virus infected in african green monkey Vero-76 cells after 3 days by plaque reduction assay
Assay type: functional, organism-based
Conditions: Enterovirus B, Vero 76, 72 h
Outline: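 Vero 76 cells seeded at 2 × 10^5 cells/well, grown overnight to confluence at 37 °C in 5% CO2, then infected at 50–100 PFU/well. Unadsorbed virus removed. Overlay of DMEM with 1% inactivated FCS and 0.75% methylcellulose, with or without serial compound dilutions. After 3 days at 37 °C, fixed and stained with crystal violet in PBS/50% ethanol; plaques counted. EC50 is the concentration reducing plaque number by 50%.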

Structure (SMILES) | EC50
CN(Cc1ccccc1)/N=N/c1ccccc1 | > 100 µM
CN(C)CCCN(/N=N/c1cc(F)ccc1F)c1ccccc1 | > 7 µM
Cc1ccc(/N=N/N(CCCN(C)C)c2ccccc2)cc1 | > 100 µM
CN(C)CCCNc1ccc(/N=N/c2cccc([N+](=O)[O-])c2)cc1 | 11 µM
Fc1ccc(/N=N/c2ccc(NC[C@@H]3CCCN4CCCC[C@H]34)c3c2CCCC3)c(F)c1 | > 15 µM
COc1c(C)c2c(c(O)c1C/C=C(\C)CCC(=O)O)C(=O)OC2 [MYCOPHENOLIC ACID] | > 13 µM

System: Mammalian orthoreovirus 1
Assay: Antiviral activity against Reovirus-1 infected in BHK-21 cells assessed as inhibition of virus-induced cytopathicity after 3 to 4 days by MTT assay
Assay type: functional, organism-based
Conditions: Mammalian orthoreovirus 1, BHK-21
Outline: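 BHK-21 cells seeded at 5 × 10^4 cells/well, grown overnight to confluent monolayers at 37 °C in 5% CO2, then infected at m.o.i. 0.01 in serum-free medium. One hour later, MEM Earle's with 1% final inactivated FCS added, with or without serial compound dilutions. Viability read by MTT after 3–4 days at 37 °C. EC50 is the concentration giving 50% protection from cytopathogenicity.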

Structure (SMILES) | EC50
CN(Cc1ccccc1)/N=N/c1ccccc1 | > 100 µM
CN(C)CCCN(/N=N/c1cc(F)ccc1F)c1ccccc1 | > 25 µM
Cc1ccc(/N=N/N(CCCN(C)C)c2ccccc2)cc1 | > 100 µM
CN(C)CCCNc1ccc(/N=N/c2cccc([N+](=O)[O-])c2)cc1 | > 20 µM
Fc1ccc(/N=N/c2ccc(NC[C@@H]3CCCN4CCCC[C@H]34)c3c2CCCC3)c(F)c1 | > 9 µM
COc1c(C)c2c(c(O)c1C/C=C(\C)CCC(=O)O)C(=O)OC2 [MYCOPHENOLIC ACID] | > 100 µM

System: Vaccinia virus
Assay: Antiviral activity against Vaccinia virus after 3 days by plaque reduction assay
Assay type: functional, organism-based
Conditions: Orthopoxvirus vaccinia

Structure (SMILES) | Activity
CN(Cc1ccccc1)/N=N/c1ccccc1 | inactive
CN(C)CCCN(/N=N/c1cc(F)ccc1F)c1ccccc1 | inactive
Cc1ccc(/N=N/N(CCCN(C)C)c2ccccc2)cc1 | inactive
CN(C)CCCNc1ccc(/N=N/c2cccc([N+](=O)[O-])c2)cc1 | inactive
Fc1ccc(/N=N/c2ccc(NC[C@@H]3CCCN4CCCC[C@H]34)c3c2CCCC3)c(F)c1 | inactive

System: MT4
Assay: Cytotoxicity against human MT4 cells after 96 hrs by MTT assay
Assay type: cell-based
Conditions: mt4, 96 h
Outline: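 Exponentially growing mock-infected MT-4 seeded at 1 × 10^5 cells/mL in RPMI-1640 with 10% FCS, penicillin and streptomycin. Incubated with or without serial compound dilutions at 37 °C, 5% CO2. Viability by MTT after 96 h. CC50 = concentration reducing viability 50%.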

Structure (SMILES) | CC50
CN(Cc1ccccc1)/N=N/c1ccccc1 | ≥ 100 µM
CN(C)CCCN(/N=N/c1cc(F)ccc1F)c1ccccc1 | 13 µM
Cc1ccc(/N=N/N(CCCN(C)C)c2ccccc2)cc1 | 18 µM
CN(C)CCCNc1ccc(/N=N/c2cccc([N+](=O)[O-])c2)cc1 | 14 µM
Fc1ccc(/N=N/c2ccc(NC[C@@H]3CCCN4CCCC[C@H]34)c3c2CCCC3)c(F)c1 | 51 µM
COc1c(C)c2c(c(O)c1C/C=C(\C)CCC(=O)O)C(=O)OC2 [MYCOPHENOLIC ACID] | 0.2 µM

System: Yellow fever virus
Assay: Antiviral activity against Yellow fever virus infected in BHK-21 cells assessed as inhibition of virus-induced cytopathicity after 3 to 4 days by MTT assay
Assay type: functional, organism-based
Conditions: not given

Structure (SMILES) | EC50
CN(Cc1ccccc1)/N=N/c1ccccc1 | > 100 µM
CN(C)CCCN(/N=N/c1cc(F)ccc1F)c1ccccc1 | > 25 µM
Cc1ccc(/N=N/N(CCCN(C)C)c2ccccc2)cc1 | > 100 µM
CN(C)CCCNc1ccc(/N=N/c2cccc([N+](=O)[O-])c2)cc1 | 7 µM
Fc1ccc(/N=N/c2ccc(NC[C@@H]3CCCN4CCCC[C@H]34)c3c2CCCC3)c(F)c1 | > 9 µM
COc1c(C)c2c(c(O)c1C/C=C(\C)CCC(=O)O)C(=O)OC2 [MYCOPHENOLIC ACID] | > 100 µM

System: not listed separately
Assay: Cytotoxicity against hamster BHK21 cells assessed as reduction in cell viability after 48 to 96 hrs by MTT assay
Assay type: cell-based, Mesocricetus auratus, BHK-21
Conditions: bhk-21
Outline: (§1)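 Mock-infected cells in maintenance medium, MDBK at 6 × 10^5 and BHK at 1 × 10^6 cells/mL initial density, with or without serial compound dilutions. Run in parallel with antiviral assays. Viability by MTT after 48–96 h at 37 °C, 5% CO2. CC50 = concentration reducing viability 50%.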

Structure (SMILES) | CC50
CN(Cc1ccccc1)/N=N/c1ccccc1 | > 100 µM
CN(C)CCCN(/N=N/c1cc(F)ccc1F)c1ccccc1 | 25 µM
Cc1ccc(/N=N/N(CCCN(C)C)c2ccccc2)cc1 | > 100 µM
CN(C)CCCNc1ccc(/N=N/c2cccc([N+](=O)[O-])c2)cc1 | 20 µM
Fc1ccc(/N=N/c2ccc(NC[C@@H]3CCCN4CCCC[C@H]34)c3c2CCCC3)c(F)c1 | 9 µM
COc1c(C)c2c(c(O)c1C/C=C(\C)CCC(=O)O)C(=O)OC2 [MYCOPHENOLIC ACID] | > 100 µM

System: not listed separately
Assay: Cytotoxicity against MDBK cells after 48 to 96 hrs by MTT assay
Assay type: cell-based, Bos taurus
Conditions: cattle, mdbk
Outline: as §1

Structure (SMILES) | CC50
CN(Cc1ccccc1)/N=N/c1ccccc1 | > 100 µM
CN(C)CCCN(/N=N/c1cc(F)ccc1F)c1ccccc1 | 25 µM
Cc1ccc(/N=N/N(CCCN(C)C)c2ccccc2)cc1 | > 100 µM
CN(C)CCCNc1ccc(/N=N/c2cccc([N+](=O)[O-])c2)cc1 | 33 µM
Fc1ccc(/N=N/c2ccc(NC[C@@H]3CCCN4CCCC[C@H]34)c3c2CCCC3)c(F)c1 | 11 µM
COc1c(C)c2c(c(O)c1C/C=C(\C)CCC(=O)O)C(=O)OC2 [MYCOPHENOLIC ACID] | 42 µM

System: Vesicular stomatitis virus
Assay: Antiviral activity against Vesicular stomatitis virus after 2 days by plaque reduction assay
Assay type: functional, organism-based
Conditions: not given

Structure (SMILES) | Activity
CN(Cc1ccccc1)/N=N/c1ccccc1 | inactive
CN(C)CCCN(/N=N/c1cc(F)ccc1F)c1ccccc1 | inactive
Cc1ccc(/N=N/N(CCCN(C)C)c2ccccc2)cc1 | inactive
CN(C)CCCNc1ccc(/N=N/c2cccc([N+](=O)[O-])c2)cc1 | inactive
Fc1ccc(/N=N/c2ccc(NC[C@@H]3CCCN4CCCC[C@H]34)c3c2CCCC3)c(F)c1 | inactive

System: Human immunodeficiency virus 1
Assay: Antiviral activity against HIV1 infected in human MT4 cells assessed as inhibition of virus-induced cytopathicity after 4 days by MTT assay
Assay type: functional, organism-based
Conditions: not given

Structure (SMILES) | inhibition
CN(Cc1ccccc1)/N=N/c1ccccc1 | inactive
CN(C)CCCN(/N=N/c1cc(F)ccc1F)c1ccccc1 | inactive
Cc1ccc(/N=N/N(CCCN(C)C)c2ccccc2)cc1 | inactive
CN(C)CCCNc1ccc(/N=N/c2cccc([N+](=O)[O-])c2)cc1 | inactive
Fc1ccc(/N=N/c2ccc(NC[C@@H]3CCCN4CCCC[C@H]34)c3c2CCCC3)c(F)c1 | inactive

System: Human alphaherpesvirus 1
Assay: Antiviral activity against HSV1 infected in Vero-76 cells after 3 days by plaque reduction assay
Assay type: functional, organism-based
Conditions: Human alphaherpesvirus 1, Vero 76, 72 h

Structure (SMILES) | EC50
CN(Cc1ccccc1)/N=N/c1ccccc1 | > 100 µM
CN(C)CCCN(/N=N/c1cc(F)ccc1F)c1ccccc1 | > 7 µM
Cc1ccc(/N=N/N(CCCN(C)C)c2ccccc2)cc1 | > 100 µM
CN(C)CCCNc1ccc(/N=N/c2cccc([N+](=O)[O-])c2)cc1 | 6 µM
Fc1ccc(/N=N/c2ccc(NC[C@@H]3CCCN4CCCC[C@H]34)c3c2CCCC3)c(F)c1 | > 15 µM
COc1c(C)c2c(c(O)c1C/C=C(\C)CCC(=O)O)C(=O)OC2 [MYCOPHENOLIC ACID] | > 13 µM
